Data taken from ChEMBL document CHEMBL2146421, “Synthesis and anticonvulsant activity of some new thiazolo[3,2-a][1,3]diazepine, benzo[d]thiazolo[5,2-a][12,6]diazepine and benzo[d]oxazolo[5,2-a][12,6]diazepine analogues” (Eur J Med Chem, 2011).

What was measured:
[1] = tested on: Mus musculus; assay: Neurotoxicity in Swiss albino mouse assessed as inability to climb up backwards in a glass tube within 30 seconds at 1.5 mmol/kg, ip measured after 15 and 25 mins by Chimney test; type: toxicity, organism-based; conditions: in vivo
Method in brief: (§1)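 Chimney test: 15 and 25 min after i.p. dosing (3.0, 1.5, 0.75, 0.375 mmol/kg), inability of mice to climb backwards up a glass tube 25 cm long, 3 cm inner diameter, within 30 s recorded as neurological deficit.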

[2] = tested on: Mus musculus; assay: Anticonvulsant activity in Swiss albino mouse assessed as protection against pentylenetetrazole-induced convulsion at 1.5 mmol/kg, ip treated after 30 mins of pentylenetetrazole measured for 30 mins; type: functional
[3] = tested on: Mus musculus; assay: Hypnotic activity in Swiss albino mouse assessed as righting reflex at 1.5 mmol/kg, ip; type: ADME, organism-based; conditions: in vivo
[4] = tested on: Mus musculus; assay: Neurotoxicity in Swiss albino mouse assessed as effect on motor activity at 1.5 mmol/kg, ip after 30 mins; type: toxicity, organism-based; conditions: in vivo, 0.5 h
Method in brief: (§2)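 Motor activity measured with an activity meter at 0 and 30 min after i.p. dosing, zero time taken as 100%.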

[5] = tested on: Mus musculus; assay: Anticonvulsant activity in Swiss albino mouse assessed as protection against pentylenetetrazole-induced convulsion at 0.75 mmol/kg, ip treated after 30 mins of pentylenetetrazole measured for 30 mins; type: functional
[6] = tested on: Mus musculus; assay: Anticonvulsant activity in Swiss albino mouse assessed as protection against pentylenetetrazole-induced convulsion at 0.375 mmol/kg, ip treated after 30 mins of pentylenetetrazole measured for 30 mins; type: functional
[7] = Toxicity in Swiss albino mouse assessed as mortality at 1.5 mmol/kg, ip measured 7 to 11 mins before pentylenetetrazole challenge; type: organism-based; conditions: in vivo, read-out: Activity
Method in brief: (§3)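 Compounds given i.p. at 3.0, 1.5, 0.75 and 0.375 mmol/kg to 6 mice per compound. Deaths occurring before the PTZ injection were recorded. PTZ (83 mg/kg s.c.) followed 30 min after compound dosing.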

[8] = tested on: Mus musculus; assay: Hypnotic activity in Swiss albino mouse assessed as righting reflex at 0.375 mmol/kg, ip; type: ADME, organism-based; conditions: in vivo
[9] = tested on: Mus musculus; assay: Neurotoxicity in Swiss albino mouse assessed as inability to climb up backwards in a glass tube within 30 seconds at 0.75 mmol/kg, ip measured after 15 and 25 mins by Chimney test; type: toxicity, organism-based; conditions: in vivo; method in brief: as §1
[10] = Toxicity in Swiss albino mouse assessed as mortality at 0.75 mmol/kg, ip measured 7 to 11 mins before pentylenetetrazole challenge; type: organism-based; conditions: in vivo, read-out: Activity; method in brief: as §3
[11] = tested on: Mus musculus; assay: Neurotoxicity in Swiss albino mouse assessed as effect on motor activity at 0.75 mmol/kg, ip after 30 mins; type: toxicity, organism-based; conditions: in vivo, 0.5 h; method in brief: as §2
[12] = tested on: Mus musculus; assay: Hypnotic activity in Swiss albino mouse assessed as righting reflex at 0.75 mmol/kg, ip; type: ADME, organism-based; conditions: in vivo
[13] = tested on: Mus musculus; assay: Neurotoxicity in Swiss albino mouse assessed as inability to climb up backwards in a glass tube within 30 seconds at 0.375 mmol/kg, ip measured after 15 and 25 mins by Chimney test; type: toxicity, organism-based; conditions: in vivo; method in brief: as §1
[14] = Toxicity in Swiss albino mouse assessed as mortality at 0.375 mmol/kg, ip measured 7 to 11 mins before pentylenetetrazole challenge; type: organism-based; conditions: in vivo, read-out: Activity; method in brief: as §3
[15] = tested on: Mus musculus; assay: Neurotoxicity in Swiss albino mouse assessed as effect on motor activity at 0.375 mmol/kg, ip after 30 mins; type: toxicity, organism-based; conditions: in vivo, 0.5 h; method in brief: as §2
[16] = tested on: Mus musculus; assay: Anticonvulsant activity in Swiss albino mouse assessed as protection against pentylenetetrazole-induced convulsion at 1.38 mmol/kg, ip treated after 30 mins of pentylenetetrazole measured for 30 mins; type: functional
[17] = Toxicity in Swiss albino mouse assessed as mortality at 1.38 mmol/kg, sc; type: organism-based; conditions: in vivo, read-out: Activity
[18] = tested on: Mus musculus; assay: Neurotoxicity in Swiss albino mouse assessed as inability to climb up backwards in a glass tube within 30 seconds at 1.38 mmol/kg, ip measured after 15 and 25 mins by Chimney test; type: toxicity, organism-based; conditions: in vivo
Method in brief: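 Chimney test: at 15 and 25 min after dosing, inability of mice to climb backwards up a glass tube (25 cm long, 3 cm inner diameter) within 30 s was scored as neurological deficit.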

SMILES | Activity [1] [%] | Activity [2] [%] | Activity [3] [%] | Activity [4] [%] | Activity [5] [%] | Activity [6] [%] | mortality [7] [%] | Activity [8] [%] | Activity [9] [%] | mortality [10] [%] | Activity [11] [%] | Activity [12] [%] | Activity [13] [%] | mortality [14] [%] | Activity [15] [%] | Activity [16] [%] | mortality [17] [%] | Activity [18] [%]
O=C1CCCN2C(=N1)Sc1ccccc12 | 0 | 70 | 0 | 0 | 0 | 0 | 0 |  |  |  |  |  |  |  |  |  |  | 
O=C1CCCN2C=C(Br)SC2=N1 | 80 | 30 | 30 | 12 | 0 | 0 | 0 | 0 | 40 | 0 | 13 | 0 | 10 | 0 | 15 |  |  | 
S=C1CCCN2C=CSC2=N1 | 100 | 0 | 0 | 11 | 0 | 0 | 50 | 0 | 30 | 10 | 26 | 0 | 10 | 0 | 30 |  |  | 
CCCC(CCC)C(=O)[O-].[Na+] [VALPROATE SODIUM] |  |  |  |  |  |  |  |  |  |  |  |  |  |  |  | 100 | 0 | 100
